# Reference: ChEMBL document CHEMBL1140087, “Synthesis and structure-activity relationship studies of cytotoxic ester and ether anhydrovinblastine derivatives” (J Nat Prod, 2008)
# Columns and labels:
# A549 = experiment: Cytotoxicity against human A549 cells after 72 hrs by SRB assay; type: functional, cell-based; settings: A549, 72 h
# Method in brief: (§1)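 Ditartrate salts tested. ATCC cells seeded at 6000/well, attached overnight, then exposed in triplicate to graded concentrations at 37 °C for 72 h. Fixed with 10% trichloroacetic acid for 60 min at 4 °C, stained with 0.4% w/v SRB in 1% acetic acid for 15 min, dye solubilised in Tris buffer, A515 read. IC50 for 50% growth inhibition by Logit method. Anhydrovinblastine as positive control.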
# HeLa = experiment: Cytotoxicity against human HeLa cells after 72 hrs by SRB assay; type: functional, cell-based; method in brief: as §1
Structure (SMILES),IC50 (A549),IC50 (HeLa)
CCC1=C[C@@H]2CN(CCc3c([nH]c4ccccc34)[C@@](C(=O)OC)(c3cc4c(cc3OC)N(C)[C@H]3[C@@](O)(COC(=O)c5ccccc5Cl)[C@H](OC(C)=O)[C@]5(CC)C=CCN6CC[C@]43[C@@H]65)C2)C1,40.5 nM,147 nM
CCC(=O)OC[C@@]1(O)[C@H](OC(C)=O)[C@]2(CC)C=CCN3CC[C@@]4(c5cc([C@@]6(C(=O)OC)C[C@@H]7C=C(CC)CN(CCc8c6[nH]c6ccccc86)C7)c(OC)cc5N(C)[C@@H]14)[C@@H]32,39.1 nM,62.1 nM
CCC1=C[C@@H]2CN(CCc3c([nH]c4ccccc34)[C@@](C(=O)OC)(c3cc4c(cc3OC)N(C)[C@H]3[C@@](O)(COC(=O)c5ccc([N+](=O)[O-])cc5)[C@H](OC(C)=O)[C@]5(CC)C=CCN6CC[C@]43[C@@H]65)C2)C1,52.3 nM,169 nM
CCC1=C[C@@H]2CN(CCc3c([nH]c4ccccc34)[C@@](C(=O)OC)(c3cc4c(cc3OC)N(C)[C@H]3[C@@](O)(COC(=O)C(C)(C)C)[C@H](OC(C)=O)[C@]5(CC)C=CCN6CC[C@]43[C@@H]65)C2)C1,181 nM,96 nM
CCC1=C[C@@H]2CN(CCc3c([nH]c4ccccc34)[C@@](C(=O)OC)(c3cc4c(cc3OC)N(C)[C@H]3[C@@](O)(COC(C)=O)[C@H](OC(C)=O)[C@]5(CC)C=CCN6CC[C@]43[C@@H]65)C2)C1,38.2 nM,35.3 nM
C=CCOC[C@@]1(O)[C@H](OC(C)=O)[C@]2(CC)C=CCN3CC[C@@]4(c5cc([C@@]6(C(=O)OC)C[C@@H]7C=C(CC)CN(CCc8c6[nH]c6ccccc86)C7)c(OC)cc5N(C)[C@@H]14)[C@@H]32,124 nM,162 nM
CCC1=C[C@@H]2CN(CCc3c([nH]c4ccccc34)[C@@](C(=O)OC)(c3cc4c(cc3OC)N(C)[C@H]3[C@@](O)(COC(=O)c5ccccc5OC)[C@H](OC(C)=O)[C@]5(CC)C=CCN6CC[C@]43[C@@H]65)C2)C1,14.2 nM,154 nM
CCC1=C[C@@H]2CN(CCc3c([nH]c4ccccc34)[C@@](C(=O)OC)(c3cc4c(cc3OC)N(C)[C@H]3[C@@](O)(COC(=O)c5ccccc5)[C@H](OC(C)=O)[C@]5(CC)C=CCN6CC[C@]43[C@@H]65)C2)C1,25.4 nM,35.6 nM
CCC1=C[C@@H]2CN(CCc3c([nH]c4ccccc34)[C@@](C(=O)OC)(c3cc4c(cc3OC)N(C)[C@H]3[C@@](O)(COC(=O)c5ccc(Cl)cc5)[C@H](OC(C)=O)[C@]5(CC)C=CCN6CC[C@]43[C@@H]65)C2)C1,56.7 nM,102 nM
CCOC[C@@]1(O)[C@H](OC(C)=O)[C@]2(CC)C=CCN3CC[C@@]4(c5cc([C@@]6(C(=O)OC)C[C@@H]7C=C(CC)CN(CCc8c6[nH]c6ccccc86)C7)c(OC)cc5N(C)[C@@H]14)[C@@H]32,98 nM,220 nM
CCC1=C[C@@H]2CN(CCc3c([nH]c4ccccc34)[C@@](C(=O)OC)(c3cc4c(cc3OC)N(C)[C@H]3[C@@](O)(COC(=O)C(C)C)[C@H](OC(C)=O)[C@]5(CC)C=CCN6CC[C@]43[C@@H]65)C2)C1,59.9 nM,87.5 nM
CCC1=C[C@@H]2CN(CCc3c([nH]c4ccccc34)[C@@](C(=O)OC)(c3cc4c(cc3OC)N(C)[C@H]3[C@@](O)(COC(=O)CC(C)C)[C@H](OC(C)=O)[C@]5(CC)C=CCN6CC[C@]43[C@@H]65)C2)C1,70.3 nM,175 nM
CCCOC[C@@]1(O)[C@H](OC(C)=O)[C@]2(CC)C=CCN3CC[C@@]4(c5cc([C@@]6(C(=O)OC)C[C@@H]7C=C(CC)CN(CCc8c6[nH]c6ccccc86)C7)c(OC)cc5N(C)[C@@H]14)[C@@H]32,401 nM,398 nM
CCC1=C[C@@H]2CN(CCc3c([nH]c4ccccc34)[C@@](C(=O)OC)(c3cc4c(cc3OC)N(C)[C@H]3[C@@](O)(COC(=O)C5CC5)[C@H](OC(C)=O)[C@]5(CC)C=CCN6CC[C@]43[C@@H]65)C2)C1,47.9 nM,38.1 nM
CCC1=C[C@@H]2CN(CCc3c([nH]c4ccccc34)[C@@](C(=O)OC)(c3cc4c(cc3OC)N(C)[C@H]3[C@@](O)(COCc5ccc(OC)cc5)[C@H](OC(C)=O)[C@]5(CC)C=CCN6CC[C@]43[C@@H]65)C2)C1,702 nM,409 nM
CCCCOC[C@@]1(O)[C@H](OC(C)=O)[C@]2(CC)C=CCN3CC[C@@]4(c5cc([C@@]6(C(=O)OC)C[C@@H]7C=C(CC)CN(CCc8c6[nH]c6ccccc86)C7)c(OC)cc5N(C)[C@@H]14)[C@@H]32,422 nM,422 nM
CCC1=C[C@@H]2CN(CCc3c([nH]c4ccccc34)[C@@](C(=O)OC)(c3cc4c(cc3OC)N(C)[C@H]3[C@@](O)(COC(=O)Cc5ccccc5)[C@H](OC(C)=O)[C@]5(CC)C=CCN6CC[C@]43[C@@H]65)C2)C1,67.4 nM,272 nM
CCC1=C[C@@H]2CN(CCc3c([nH]c4ccccc34)[C@@](C(=O)OC)(c3cc4c(cc3OC)N(C)[C@H]3[C@@](O)(COC(=O)c5ccc(OC)cc5)[C@H](OC(C)=O)[C@]5(CC)C=CCN6CC[C@]43[C@@H]65)C2)C1,29.7 nM,151 nM
